Laboratory results: ChEMBL document CHEMBL3045340, “Synthesis and antifungal activity of novel bisdithiocarbamate derivatives of carbohydrates against Fusarium oxysporum f. sp. lini” (2000)
Active and inactive are the calls of the source. The calls are words filed in the database; no cut-off is given here.

Key:
[1] = system: Fusarium oxysporum f. sp. lini; assay: Antifungal activity against Fusarium oxysporum f. sp. lini assessed as inhibition of radial fungal growth at 0.58 mM after 6 days; format: functional; conditions: 144 h, read-out: GI
How it was run: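 Mycelial plug (6 mm) cut from margin of 4-day-old MEA culture placed on MEA plates containing compound (DMF vehicle, ≤1% v/v final) at 0.58 mM dithiocarbamoyl equivalent; 20 °C, 12 h photoperiod; colony diameter read daily over 6 days; percent growth inhibition versus untreated culture; three replicates per treatment, two runs; two-sample t-test, P 0.01.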

[2] = system: Fusarium oxysporum f. sp. lini; assay: Induction of morphological alterations in Fusarium oxysporum f. sp. lini; format: functional, organism-based
How it was run: (§1)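 Fayret liquid medium with compound in DMF at 0.58 mM dithiocarbamoyl equivalent, inoculated with glass-wool-filtered spores (hemocytometer count) from 10-day-old MEA culture to 104 spores mL-1; shaken at 90 tpm, 20 °C, 12 h photoperiod, 7 days; spore germination and hyphal morphology of treated versus untreated fungus examined by light microscopy.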

[3] = system: Fusarium oxysporum f. sp. lini; assay: Induction of delay in spore germination of Fusarium oxysporum f. sp. lini; format: functional, organism-based; how it was run: as §1
[4] = system: Fusarium oxysporum f. sp. lini; assay: Antifungal activity against Fusarium oxysporum f. sp. lini assessed as inhibition of radial fungal growth at 100 ppm after 6 days; format: functional
How it was run: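 Radial growth on malt extract agar. Compounds dissolved in N,N-dimethylformamide (final ≤1% v/v) were mixed into molten MEA at 50 °C, giving 0.58 mM equivalent of dithiocarbamoyl group. A 6 mm plug from the margin of a 4-day MEA culture was placed on each plate. Plates were held at 20 °C under a 12 h photoperiod, with colony diameter read daily for 6 days. Two runs, three replicates each; two-sample t-test against untreated cultures.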

[5] = system: Fusarium oxysporum f. sp. lini; assay: Inhibition of spore germination of Fusarium oxysporum f. sp. lini; format: functional, organism-based
How it was run: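 Liquid Fayret medium held N,N-dimethylformamide solutions at 0.58 mM equivalent of dithiocarbamoyl group. Spores were washed from a 10-day MEA culture, glass-wool filtered, counted by hemocytometer and seeded at 10^4 spores mL-1. Tubes were shaken at 90 tpm at 20 °C under a 12 h photoperiod for 7 days. Germination timing and hyphal morphology were assessed by light microscopy against untreated controls.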

Row | Compound | inhibition of growth at 580 µM [1] | Activity [3] | other results
1 | CCN(CC)C(=S)SCC(=O)CSC(=S)N(CC)CC | 12% | – | –
2 | CCN(CC)C(=S)SC[C@H]1OC(O)[C@H](O)[C@@H](SC(=S)N(CC)CC)[C@@H]1O (stereo not given in full) | 18% | Active | Activity [2]: Active
3 | CCN(CC)C(=S)SCC(O)CSC(=S)N(CC)CC | 30% | Active | Activity [2]: Active
4 | CCN(CC)C(=S)S [DITIOCARB SODIUM] | – | – | inhibition of growth at 100 ppm ([4]; 144 h, read-out: GI): 18%; inhibition [5]: Active
5 | CCN(CC)C(=S)SC[C@H](O)[C@H]1O[C@@H]2OC(C)(C)O[C@@H]2[C@H]1SC(=S)N(CC)CC | 17% | Active | –
6 | CCCCCCCC(=O)OC(CSC(=S)N(CC)CC)CSC(=S)N(CC)CC | 7% | – | –
7 | CCN(CC)C(=S)SCC(O)CO (racemic) | 10% | – | –
8 | maneb | – | – | growth inhibition (GI) [4]: 12%; inhibition [5]: Active
9 | CCN(CC)C(=S)SCC(CSC(=S)N(CC)CC)OC(C)=O | 12% | – | –
10 | CCSC(=S)NCC(O)CNC(=S)SCC | 27% | Active | Activity [2]: Active
11 | CCCC(=O)OC(CSC(=S)N(CC)CC)CSC(=S)N(CC)CC | 12% | – | –
